Assay results: ChEMBL document CHEMBL1131153, “Metabolites of the angiotensin II antagonist tasosartan: the importance of a second acidic group” (J Med Chem, 1998)

Assays:
[1] = biological target: T1, Angiotensin II receptor (AT-1) type-1 (Rattus norvegicus, UniProt P29089+P25095); experiment: Compound was evaluated for the in vitro inhibition of specific binding of [125I]-A II to Angiotensin II receptor, type 1 from rat adrenal membranes.; assay type: cell membranes, Membrane
T1 sequence (P29089 whole entry): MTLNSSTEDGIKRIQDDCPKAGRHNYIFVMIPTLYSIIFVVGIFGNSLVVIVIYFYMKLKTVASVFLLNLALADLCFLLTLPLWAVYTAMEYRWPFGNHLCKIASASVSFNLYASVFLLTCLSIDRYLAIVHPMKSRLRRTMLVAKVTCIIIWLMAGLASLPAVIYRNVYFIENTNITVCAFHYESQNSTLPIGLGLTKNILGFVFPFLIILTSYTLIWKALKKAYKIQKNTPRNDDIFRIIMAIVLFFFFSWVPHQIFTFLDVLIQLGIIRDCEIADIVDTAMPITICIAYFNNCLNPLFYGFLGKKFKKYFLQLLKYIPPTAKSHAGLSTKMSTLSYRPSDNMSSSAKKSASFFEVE
T1 sequence (P25095 whole entry): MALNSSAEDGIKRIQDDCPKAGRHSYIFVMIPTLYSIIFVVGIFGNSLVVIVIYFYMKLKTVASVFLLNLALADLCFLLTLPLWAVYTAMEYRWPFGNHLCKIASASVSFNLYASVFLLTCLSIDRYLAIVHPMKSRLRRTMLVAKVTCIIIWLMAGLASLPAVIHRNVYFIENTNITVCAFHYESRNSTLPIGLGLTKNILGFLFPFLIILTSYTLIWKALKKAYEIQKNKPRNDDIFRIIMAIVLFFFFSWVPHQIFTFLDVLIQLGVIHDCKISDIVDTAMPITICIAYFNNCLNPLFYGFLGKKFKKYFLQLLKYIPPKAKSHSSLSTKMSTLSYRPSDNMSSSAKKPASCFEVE

[2] = biological target: Angiotensin II receptor (AT-1) type-1 (Rattus norvegicus) (UniProt P29089+P25095); experiment: Compound was evaluated for the in vitro inhibition of specific binding of [125I]-A II to Angiotensin II receptor, type 1 in rat liver membrane at 100 nM.
Rattus norvegicus [3] = experiment: Compound was evaluated for maximum decrease in mean arterial pressure after an intragastric dose of 3.0 mg/kg in rats; assay type: functional, Artery
Summary of the method: (§1)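 Goldblatt 2K-1C model: Sprague-Dawley rats (150 g) under pentobarbital (50 mg/kg ip) had the left renal artery clipped with a silver wire (0.2 mm internal diameter). Hypertension developed over 4–7 weeks, then the right carotid was cannulated under pentobarbital and saline infused at 5 µL/min. Dosing by gastric gavage in 0.5% methyl cellulose, 5 mL/kg. MAP recorded for 24 h; maximum fall reported, mean ± SE, 6–12 rats/group.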

Rattus norvegicus [4] = experiment: Compound was evaluated for maximum decrease in mean arterial pressure after an intragastric dose of 30.0 mg/kg in rats; assay type: functional, Artery; summary of the method: as §1
Rattus norvegicus [5] = experiment: Compound was evaluated for maximum decrease in mean arterial pressure after an intragastric dose of 0.3 mg/kg in rats; assay type: functional, Artery; summary of the method: as §1
Rattus norvegicus [6] = experiment: Compound was evaluated for maximum decrease in mean arterial pressure after an intragastric dose of 1.0 mg/kg in rats; assay type: functional, Artery; summary of the method: as §1
Rattus norvegicus [7] = experiment: Compound was evaluated for maximum decrease in mean arterial pressure after an intravenous dose of 3.0 mg/kg in rats; assay type: functional, Artery
Summary of the method: (§2)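 Renal hypertension produced in 150 g Sprague-Dawley rats by clipping the left renal artery (silver wire, 0.2 mm ID), used after 4–7 weeks. Right carotid cannulated under pentobarbital (50 mg/kg ip) with saline infusion at 5 µL/min. Intravenous dosing, then MAP and heart rate monitored over 24 h. Maximum MAP decrease reported as mean ± SE versus vehicle-treated rats.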

Rattus norvegicus [8] = experiment: Compound was evaluated for maximum decrease in mean arterial pressure after an intravenous dose of 0.1 mg/kg in rats; assay type: functional, Artery; summary of the method: as §2
Rattus norvegicus [9] = experiment: Compound was evaluated for maximum decrease in mean arterial pressure after an intragastric dose of 10.0 mg/kg in rats; assay type: functional, Artery; summary of the method: as §1
Rattus norvegicus [10] = experiment: Compound was evaluated for maximum decrease in mean arterial pressure after an intravenous dose of 1.0 mg/kg in rats; assay type: functional, Artery; summary of the method: as §2
Rattus norvegicus [11] = experiment: Compound was evaluated for maximum decrease in mean arterial pressure after an intragastric dose of 0.1 mg/kg in rats; assay type: functional, Artery; summary of the method: as §1
Rattus norvegicus [12] = experiment: Compound was evaluated for maximum decrease in mean arterial pressure after an intravenous dose of 10.0 mg/kg in rats; assay type: functional, Artery; summary of the method: as §2
Rattus norvegicus [13] = experiment: Compound was evaluated for maximum decrease in mean arterial pressure after an intravenous dose of 0.03 mg/kg in rats; assay type: functional, Artery; summary of the method: as §2
Rattus norvegicus [14] = experiment: Compound was evaluated for maximum decrease in mean arterial pressure after an intravenous dose of 0.10 mg/kg in rats; assay type: functional, Artery; conditions: dose 0.1 mg/kg; summary of the method: as §2

IC50 [1] | SMILES | MAP (Rattus norvegicus [3]) | MAP (Rattus norvegicus [6]) | MAP (Rattus norvegicus [7]) | MAP (Rattus norvegicus [9]) | MAP (Rattus norvegicus [10]) | further results
0.41 nM | Cc1nc(CO)nc2c1c(O)cc(=O)n2Cc1ccc(-c2ccccc2-c2nn[nH]n2)cc1 | – | – | – | – | – | –
– | Cc1nc(C)c2c(n1)N(Cc1ccc(-c3ccccc3-c3nnn(C4OC(C(=O)O)C(O)C(O)C4O)n3)cc1)C(=O)CC2 (centres undefined) | – | – | – | – | – | inhibition [2]: 3.5%
1.2 nM | Cc1nc(C)c2c(n1)N(Cc1ccc(-c3ccccc3-c3nnn[nH]3)cc1)C(=O)CC2 [TASOSARTAN] | 76 mmHg | 71 mmHg | 54 mmHg | 81 mmHg | 53 mmHg | MAP (Rattus norvegicus [4]): 80 mmHg; MAP (Rattus norvegicus [5]): 45 mmHg; MAP (Rattus norvegicus [8]): 37 mmHg; MAP (Rattus norvegicus [11]): 6 mmHg
– | Cc1nc(C)c2c(n1)N(Cc1ccc(-c3ccccc3-c3nn[nH]n3)cc1)C(=O)CC2O (centres undefined) | 54 mmHg | 55 mmHg | 47 mmHg | 71 mmHg | 51 mmHg | MAP (Rattus norvegicus [12]): 41 mmHg
0.17 nM | Cc1nc(C)c2c(O)cc(=O)n(Cc3ccc(-c4ccccc4-c4nn[nH]n4)cc3)c2n1 [ENOLTASOSARTAN] | 39 mmHg | – | – | 66 mmHg | – | MAP (Rattus norvegicus [13]): 34 mmHg; MAP (Rattus norvegicus [14]): 67 mmHg
6.5 nM | Cc1nc(C)c2ccc(=O)n(Cc3ccc(-c4ccccc4-c4nn[nH]n4)cc3)c2n1 | – | – | – | – | – | –
